{"source": "ChEMBL document CHEMBL2034893", "about": "“Selective inhibition of human type-5 17β-hydroxysteroid dehydrogenase (AKR1C3) by baccharin, a component of Brazilian propolis” (J Nat Prod, 2012)", "key": {"[1]": {"target": "T1, Aldo-keto reductase family 1 member C3 (Homo sapiens, UniProt P42330)", "T1 sequence (P42330 whole entry)": "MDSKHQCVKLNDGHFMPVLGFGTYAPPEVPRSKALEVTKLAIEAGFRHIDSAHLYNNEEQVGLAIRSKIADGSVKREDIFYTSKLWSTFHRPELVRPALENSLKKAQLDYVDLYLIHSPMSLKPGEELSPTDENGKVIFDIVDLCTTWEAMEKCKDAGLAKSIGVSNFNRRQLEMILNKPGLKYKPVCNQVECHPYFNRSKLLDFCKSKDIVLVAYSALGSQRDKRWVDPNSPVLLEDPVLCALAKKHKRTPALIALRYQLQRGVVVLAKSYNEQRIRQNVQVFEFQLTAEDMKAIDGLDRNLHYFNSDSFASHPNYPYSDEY", "assay": "Inhibition of human recombinant AKR1C3 expressed in Escherichia coli JM109 cells using S-tetralol as substrate at 100 uM by fluorometry"}, "[2]": {"target": "T2, Aldo-keto reductase family 1 member C1 (Homo sapiens, UniProt Q04828)", "T2 sequence (Q04828 whole entry)": "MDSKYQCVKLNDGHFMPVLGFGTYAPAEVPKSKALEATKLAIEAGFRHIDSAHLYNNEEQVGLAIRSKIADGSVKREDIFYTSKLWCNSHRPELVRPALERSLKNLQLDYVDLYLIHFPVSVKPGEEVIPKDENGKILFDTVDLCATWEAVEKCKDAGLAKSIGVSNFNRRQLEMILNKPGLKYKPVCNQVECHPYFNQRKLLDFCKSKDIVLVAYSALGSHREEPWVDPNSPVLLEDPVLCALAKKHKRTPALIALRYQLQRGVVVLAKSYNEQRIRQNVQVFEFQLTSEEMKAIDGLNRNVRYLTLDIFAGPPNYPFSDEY", "assay": "Inhibition of AKR1C1-mediated progesterone reduction in human A549 cells at 0.2 to 5 uM incubated for 2 hrs prior to substrate addition measured after 6 hrs by LC/MS analysis", "type": "cell-based", "procedure,_shortened": "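A549 cells were grown in DMEM with 10% FBS at 37 °C under 5% CO2. They were pretreated 2 h with inhibitor in serum-free medium, then given 30 μM progesterone for 6 h. Medium steroids were extracted twice with ethyl acetate. Progesterone and 20α-hydroxyprogesterone were quantified by LC/MS (chiral column, total-ion monitoring). Percent inhibition of reduction is the mean of two independent experiments.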"}, "[3]": {"target": "T1, Aldo-keto reductase family 1 member C3", "assay": "Inhibition of human recombinant AKR1C3 expressed in Escherichia coli JM109 cells using S-tetralol as substrate by fluorometry"}, "[4]": {"target": "T1, Aldo-keto reductase family 1 member C3", "assay": "Competitive inhibition of human recombinant AKR1C3 expressed in Escherichia coli JM109 cells using S-tetralol as substrate by fluorometry", "procedure,_shortened": "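Recombinant enzymes (wild-type or mutant) were expressed in E. coli JM109 and purified to homogeneity. Activity was NADP+-linked S-tetralol oxidation at 25 °C in 0.1 M potassium phosphate, pH 7.4, with saturating 0.25 mM NADP+ and five S-tetralol levels (0.33−2 mM). NADPH fluorescence was read at ex 340/em 455 nm. Ki is the mean ± SD of at least three determinations.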"}, "[5]": {"target": "T1, Aldo-keto reductase family 1 member C3", "assay": "Noncompetitive inhibition of human recombinant AKR1C3 expressed in Escherichia coli JM109 cells using S-tetralol as substrate by fluorometry in presence of NADP+"}, "[6]": {"tested_on": "PC-3", "assay": "Growth inhibition of human PC3 cells overexpressing AKR1C3 at 50 uM after 72 hrs by MTT assay relative to untreated control", "type": "functional", "conditions": "PC-3, 72 h, read-out: GI"}, "[7]": {"tested_on": "PC-3", "assay": "Growth inhibition of human PC3 cells at 50 uM after 72 hrs by MTT assay relative to untreated control", "type": "functional", "conditions": "PC-3, 72 h, read-out: GI"}, "[8]": {"target": "T2, Aldo-keto reductase family 1 member C1", "assay": "Inhibition of human recombinant GST-tagged AKR1C1 expressed in Escherichia coli using S-tetralol as substrate by fluorometry", "procedure,_shortened": "(§1)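 Purified recombinant enzyme was assayed at 25 °C in 0.1 M potassium phosphate, pH 7.4, with 0.25 mM NADP+ and S-tetralol (0.1 mM for AKR1C1, 1 mM for AKR1C4). The rate of NADPH fluorescence increase was read at ex 340/em 455 nm. IC50 is the mean ± SD of at least three determinations.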"}, "[9]": {"target": "Aldo-keto reductase family 1 member C2 (Homo sapiens, UniProt P52895)", "sequence (P52895 whole entry)": "as the sequence (Q04828 whole entry) above, with T38V, R47H, L54V, C87S, V151M, R170H, Q172L counted along it", "assay": "Inhibition of human recombinant AKR1C2 expressed in Escherichia coli using S-tetralol as substrate by fluorometry"}, "[10]": {"target": "Aldo-keto reductase family 1 member C4 (Homo sapiens, UniProt P17516)", "sequence (P17516 whole entry)": "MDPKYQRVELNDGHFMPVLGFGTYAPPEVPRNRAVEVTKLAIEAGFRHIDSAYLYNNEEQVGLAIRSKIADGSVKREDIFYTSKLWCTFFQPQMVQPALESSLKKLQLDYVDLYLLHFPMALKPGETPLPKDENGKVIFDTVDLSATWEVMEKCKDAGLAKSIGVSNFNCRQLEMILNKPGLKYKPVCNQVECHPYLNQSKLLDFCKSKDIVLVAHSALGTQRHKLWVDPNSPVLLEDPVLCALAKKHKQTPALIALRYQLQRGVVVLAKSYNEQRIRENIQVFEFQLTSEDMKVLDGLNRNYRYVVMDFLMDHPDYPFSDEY", "assay": "Inhibition of human recombinant GST-tagged AKR1C4 expressed in Escherichia coli using S-tetralol as substrate by fluorometry", "procedure,_shortened": "as §1"}, "[11]": {"target": "T1, Aldo-keto reductase family 1 member C3", "assay": "Inhibition of human AKR1C3 using S-(+)-1,2,3,4-tetrahydro-1-naphthol as substrate", "procedure,_shortened": "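Recombinant human AKR1C3, purified to homogeneity. NADP+-linked S-tetralol oxidation at 25 °C in 0.1 M potassium phosphate pH 7.4 with 0.25 mM NADP+ and 1 mM S-tetralol. Rate followed by NADPH fluorescence (excitation 340 nm, emission 455 nm). IC50 given as mean ± SD of at least three determinations.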"}}, "note": "Calls of active or inactive are those of the source. No cut-off for these calls is given here."}
{"compound": "O=C(O)/C=C/c1ccc(O)c(O)c1", "values": [{"measurement": "inhibition", "setting": "[1]", "result": 36, "unit": "%"}]}
{"compound": "O=C(O)/C=C/c1ccc(O)cc1", "values": [{"measurement": "inhibition", "setting": "[1]", "result": 22, "unit": "%"}]}
{"compound": "O=C(O)c1cc(-c2ccccc2)cc(Br)c1O", "values": [{"measurement": "inhibition", "setting": "[2]", "result": "Active"}]}
{"compound": "CC(C)=CCc1cc(/C=C/C(=O)O)cc(CC=C(C)C)c1O", "note": "[ARTEPILLIN]", "values": [{"measurement": "IC50", "setting": "[3]", "result": 1000, "unit": "nM"}, {"measurement": "Ki", "setting": "[4]", "result": 680, "unit": "nM"}, {"measurement": "Ki", "setting": "[5]", "result": 680, "unit": "nM"}]}
{"compound": "CC(C)=CCc1cc(/C=C/C(=O)O)ccc1OC(=O)CCc1ccccc1", "note": "[BACCHARIN]", "values": [{"measurement": "inhibition of growth at 50 µM", "setting": "[6]", "result": 43, "unit": "%"}, {"measurement": "inhibition of growth at 50 µM", "setting": "[7]", "result": 35, "unit": "%"}]}
{"compound": "O=C(/C=C/c1ccc(O)c(O)c1)OCCc1ccccc1", "note": "[CAFFEIC ACID PHENETHYL ESTER]", "values": [{"measurement": "IC50", "setting": "[8]", "result": 13000, "unit": "nM"}, {"measurement": "IC50", "setting": "[9]", "result": 6000, "unit": "nM"}, {"measurement": "IC50", "setting": "[3]", "result": 1700, "unit": "nM"}, {"measurement": "IC50", "setting": "[10]", "result": 2300, "unit": "nM"}]}
{"compound": "COc1ccc2c(c1)c(CC(=O)O)c(C)n2C(=O)c1ccc(Cl)cc1", "note": "[INDOMETHACIN]", "values": [{"measurement": "IC50", "setting": "[8]", "result": 130000, "unit": "nM"}, {"measurement": "IC50", "setting": "[9]", "result": 75000, "unit": "nM"}, {"measurement": "IC50", "setting": "[10]", "result": 54000, "unit": "nM"}]}
{"compound": "Cc1c(Cl)cccc1Nc1ccccc1C(=O)O", "note": "[TOLFENAMIC ACID]", "values": [{"measurement": "Ki", "setting": "[11]", "result": 8, "unit": "nM"}]}
